The results in this text go back to ChEMBL document CHEMBL3272092, “Synthesis and antihypertensive activity of 5-thio-2-pyridinecarboxylic acid derivatives” (J Med Chem, 1978).

The subject of data set [1] is Rattus norvegicus. Nature of the data set: Antihypertensive activity in spontaneous hypertensive rat model assessed as decrease in blood pressure at 100 mg/kg, po administered for 2 to 4 days measured on day 2 to day 4. The format is functional. The method in brief:
(§1)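 SHR, 4–6 per drug, were dosed daily by gavage for 2 or 4 consecutive days in 3% cornstarch, 5% PEG-400 and 1 drop Tween 80 per mL. After 1 h acclimation, systolic pressure was read by tail-cuff (inflated to 250 mmHg, then lowered; pulse reemergence), at least three readings, at 1, 2, 3 and 24 h post-dose. The peak fall is scored: +, <20 mm up to >80 mm.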

The subject of data set [2] is Rattus norvegicus. In words: Antihypertensive activity in spontaneous hypertensive rat model assessed as decrease in blood pressure at 200 mg/kg, po administered for 2 to 4 days measured on day 2 to day 4. The format is functional. In outline: as §1
Data set [3] concerns Rattus norvegicus. Nature of the data set: Toxicity in spontaneous hypertensive rat model assessed as bradycardia at 100 to 200 mg/kg, po administered for 2 to 4 days. In kind it is organism-based. More on the design: route oral. The note with it: in vivo. The method in brief: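 Heart rate in SHR was counted from tail-cuff pressure pulses after 1 h acclimation. Rats (4–6 per drug) were gavaged daily for 2 or 4 days at 100 mg/kg (sometimes 200 mg/kg) in 3% cornstarch, 5% PEG-400 and 1 drop Tween 80 per mL. Recordings were at 1, 2, 3 and 24 h after each dose.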

In data set [4] the test system is Canis familiaris. Nature of the data set: Antihypertensive activity in unanesthetized renal hypertensive Mongrel dog model assessed as change in mean blood pressure at 100 mg/kg, po qd measured on day 1. In kind it is functional, Canis lupus familiaris. In outline: (§2)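 Unanesthetized renal hypertensive dogs. Arterial pressure was recorded via a hypodermic needle and polyethylene tubing to a pressure transducer. Drug was given orally once daily as solid in a gelatin capsule. Pressure was determined 1.5, 3, 6 and 24 h after each dose, and the maximum change over each daily monitored session is reported.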

Data set [5] concerns Canis familiaris. Nature of the data set: Antihypertensive activity in unanesthetized renal hypertensive Mongrel dog model assessed as change in mean blood pressure at 100 mg/kg, po qd measured on day 2. In kind it is functional, Canis lupus familiaris. The method in brief: as §2
Data set [6] deals with Canis familiaris. Nature of the data set: Toxicity in unanesthetized renal hypertensive Mongrel dog model assessed as change in heart rate at 100 mg/kg, po qd measured on day 1. Conditions: in vivo. More on the design: dose 100 mg/kg, route oral. The format is organism-based, Canis lupus familiaris. The method in brief: (§3)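 Heart rate in unanesthetized renal hypertensive dogs was counted manually from the transducer-recorded arterial pressure trace. Oral dosing was once daily as solid in a gelatin capsule. Readings were at 1.5, 3, 6 and 24 h post-dose, and the maximum change per daily session is reported.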

The subject of data set [7] is Canis familiaris. Nature of the data set: Toxicity in unanesthetized renal hypertensive Mongrel dog model assessed as change in heart rate at 100 mg/kg, po qd measured on day 2. In kind it is organism-based, Canis lupus familiaris. More on the design: dose 100 mg/kg, route oral. Conditions: in vivo. The method in brief:
as §3

Data set [8] relates to Squirrel monkey. Nature of the data set: Antihypertensive activity in normotensive squirrel monkey model assessed as decrease in systolic blood pressure at 100 mg/kg, po qd measured on day 2 by sphygmomanometry. In kind it is functional, Saimiri sciureus, Artery. The method in brief: (§4)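 Restrained squirrel monkeys of either sex with tails warmed by infrared lamp. Systolic pressure was measured indirectly with a tail-base occlusion cuff and pulse transducer. Doses were given daily by gavage as a suspension in 3% cornstarch, 5% PEG-400 and 1 drop Tween 80 per 10 mL. Readings were taken 1.5, 3, 5 and 24 h post-dose. Values are the peak change after each dose, analysed by paired t test.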

Data set [9] concerns Squirrel monkey. In words: Antihypertensive activity in normotensive squirrel monkey model assessed as decrease in systolic blood pressure at 100 mg/kg, po qd measured on day 1 by sphygmomanometry. The format is functional, Saimiri sciureus, Artery. The method in brief:
as §4

Data set [10] concerns Squirrel monkey. In words: Antihypertensive activity in normotensive squirrel monkey model assessed as decrease in systolic blood pressure at 100 mg/kg, po qd measured on day 3 by sphygmomanometry. The format is functional, Saimiri sciureus, Artery. The method in brief: as §4
The test system of data set [11] is Squirrel monkey. In words: Antihypertensive activity in normotensive squirrel monkey model assessed as decrease in systolic blood pressure at 100 mg/kg, po qd measured on day 4 by sphygmomanometry. The format is functional, Saimiri sciureus, Artery. The method in brief:
as §4

Data set [12] deals with Squirrel monkey. Nature of the data set: Toxicity in normotensive squirrel monkey model assessed as change in heart rate at 100 mg/kg, po qd measured on day 2. The format is organism-based, Saimiri sciureus. More on the design: dose 100 mg/kg, route oral. The note with it: in vivo. The method in brief: (§5)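 Heart rate in restrained, tail-warmed squirrel monkeys was counted manually from the tail-cuff pressure record. Daily gavage used a suspension in 3% cornstarch, 5% PEG-400 and 1 drop Tween 80 per 10 mL. Monitoring was at 1.5, 3, 5 and 24 h after each dose, and the peak change per administration is reported. Paired t test.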

Data set [13] deals with Squirrel monkey. Nature of the data set: Toxicity in normotensive squirrel monkey model assessed as change in heart rate at 100 mg/kg, po qd measured on day 1. In kind it is organism-based, Saimiri sciureus. More on the design: dose 100 mg/kg, route oral. Conditions: in vivo. In outline: as §5
Data set [14] deals with Squirrel monkey. In words: Toxicity in normotensive squirrel monkey model assessed as change in heart rate at 100 mg/kg, po qd measured on day 3. In kind it is organism-based, Saimiri sciureus. More on the design: dose 100 mg/kg, route oral. The note with it: in vivo. The method in brief: as §5
Data set [15] has as its system Squirrel monkey. In words: Toxicity in normotensive squirrel monkey model assessed as change in heart rate at 100 mg/kg, po qd measured on day 4. In kind it is organism-based, Saimiri sciureus. More on the design: dose 100 mg/kg, route oral. Conditions: in vivo. In outline: as §5
Data set [16] relates to Canis familiaris. Nature of the data set: Toxicity in unanesthetized renal hypertensive Mongrel dog model assessed as emesis at 100 mg/kg, po qd measured on day 1 to 4. In kind it is organism-based, Canis lupus familiaris. More on the design: dose 100 mg/kg, route oral. The note with it: in vivo.

Consider `O=C(O)c1ccc([S+]([O-])Cc2cccc(C(F)(F)F)c2)cn1` (stereo unspecified), for which the Activity in the data set with Rattus norvegicus [1] is over 40 mmHg; in the data set with Rattus norvegicus [2], over 60 mmHg; in the data set on Rattus norvegicus [3] it was “Toxic”; with Canis familiaris [4], -7 mmHg; with Canis familiaris [5] it was -10 mmHg; in the data set with Canis familiaris [6], 10 bpm. In addition, the Activity in the data set on Canis familiaris [7] is reported as 2 bpm; in the data set on Squirrel monkey [8], -29 mmHg; in the data set with Squirrel monkey [9], -30 mmHg; in the data set on Squirrel monkey [10] it was -19 mmHg; in the data set on Squirrel monkey [11], -19 mmHg; with Squirrel monkey [12], -83 bpm. The Activity was -43 bpm in the data set with Squirrel monkey [13], -73 bpm with Squirrel monkey [14], -33 bpm in the data set on Squirrel monkey [15] and “Non-toxic” in the data set on Canis familiaris [16].
